Assay results reported in ChEMBL document CHEMBL5724801, “EUbOPEN Chemogenomics Library - Multiplex” (2024).
Where “and” joins values, the source holds several entries; their conditions need not be identical. Identical values can stand only once.

Tested on: HEK-293T
Test: Multiplex assay against HEK293T
Assay type: toxicity, cell-based
Conditions: human
Procedure, shortened: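 Imaging took place on a CQ1 microscope at 37°C and 5% CO2 once compound had been added to live cells stained at seeding with Hoechst33342, BioTracker Green Microtubule Cytoskeleton Dye, MitoTracker Red and Annexin V Alexa Fluor 680. CellPathfinder machine-learning gating classed cells as Hoechst high-intensity objects or normal cells, classed normal cells as having healthy, pyknosed or fragmented nuclei, and classed pyknosed cells as mitotic or apoptotic. Tubulin, mitochondrial-mass and membrane-permeability phenotypes are per cents of the healthy-nucleus cells.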

[1] = 12 h, 1 µM, compound concentration 1 uM
[2] = 12 h, 10 µM, compound concentration 10 uM
[3] = 24 h, 1 µM, compound concentration 1 uM
[4] = 24 h, 10 µM, compound concentration 10 uM
[5] = 48 h, 1 µM, compound concentration 1 uM
[6] = 48 h, 10 µM, compound concentration 10 uM

Compound: CNc1nc(NCc2ncccn2)c2c(-c3ccc4ncccc4c3)c[nH]c2n1
- Population Apoptotic (%) [1]: 9.22% and 10.1%
- Population Fragmented Nuclei (%) [1]: 2.26% and 3.88%
- Population Hoechst High Intensity Objects (%) [1]: 0.25% and 0%
- Population Membrane Permeable-Phenotype (%) [1]: 0.81% and 0%
- Population Mitotic Cells (%) [1]: 90.78% and 89.9%
- Population Normal (%) [1]: 99.75% and 100%
- Population Pyknosed Nuclei (%) [1]: 35.43% and 76.74%
- Population Apoptotic (%) [2]: 13.38% and 23.23%
- Population Fragmented Nuclei (%) [2]: 2.88% and 3.98%
- Population Hoechst High Intensity Objects (%) [2]: 0.64% and 0%
- Population Membrane Permeable-Phenotype (%) [2]: 0%
- Population Mitotic Cells (%) [2]: 86.62% and 76.77%
- Population Normal (%) [2]: 99.36% and 100%
- Population Pyknosed Nuclei (%) [2]: 45.51% and 88.07%
- Population Tubulin-Different-Phenotype (%) [2]: 20.5% and 42.86%
- Total Cell Count [2]: 314 and 176
- Population Apoptotic (%) [3]: 7.44% and 13.04%
- Population Fragmented Nuclei (%) [3]: 1.55% and 3.01%
- Population Healthy Nuclei (%) [3]: 79.72% and 45.11%
- Population Hoechst High Intensity Objects (%) [3]: 0.15% and 0%
- Population Membrane Permeable-Phenotype (%) [3]: 0.78% and 0%
- Population Mitochondria Different-Phenotype (%) [3]: 15.34% and 13.33%
- Population Mitotic Cells (%) [3]: 92.56% and 86.96%
- Population Normal (%) [3]: 99.85% and 100%
- Population Pyknosed Nuclei (%) [3]: 18.73% and 51.88%
- Population Tubulin-Different-Phenotype (%) [3]: 9.13% and 10%
- Population Apoptotic (%) [4]: 21.74% and 18.6%
- Population Fragmented Nuclei (%) [4]: 2.16% and 2.65%
- Population Healthy Nuclei (%) [4]: 75.72% and 29.1%
- Population Hoechst High Intensity Objects (%) [4]: 0%
- Population Membrane Permeable-Phenotype (%) [4]: 2.22% and 7.27%
- Population Mitochondria Different-Phenotype (%) [4]: 39.37% and 32.73%
- Population Mitotic Cells (%) [4]: 78.26% and 81.4%
- Population Normal (%) [4]: 100%
- Population Tubulin-Different-Phenotype (%) [4]: 28.89% and 25.45%
- Total Cell Count [4]: 416 and 189
- Population Fragmented Nuclei (%) [5]: 3.92% and 2.35%
- Population Healthy Nuclei (%) [5]: 88.02% and 64.71%
- Population Hoechst High Intensity Objects (%) [5]: 0% and 0.58%
- Population Membrane Permeable-Phenotype (%) [5]: 3.68% and 0.91%
- Population Mitochondria Different-Phenotype (%) [5]: 13.1% and 22.73%
- Population Mitotic Cells (%) [5]: 93.46% and 80.36%
- Population Normal (%) [5]: 100% and 99.42%
- Population Apoptotic (%) [6]: 10.91% and 21.43%
- Population Fragmented Nuclei (%) [6]: 4.49% and 5.56%
- Population Healthy Nuclei (%) [6]: 86.38% and 55.56%
- Population Hoechst High Intensity Objects (%) [6]: 0% and 2.7%
- Population Membrane Permeable-Phenotype (%) [6]: 2.12% and 5%
- Population Mitochondria Different-Phenotype (%) [6]: 57.5% and 60%
- Population Mitotic Cells (%) [6]: 89.09% and 78.57%
- Population Normal (%) [6]: 100% and 97.3%

Compound: Cl.Clc1cc2cc(c1)-c1cnn3ccc(nc13)NCCOCCO2
- Population Apoptotic (%) [1]: 7.52% and 9.38%
- Population Fragmented Nuclei (%) [1]: 1.41% and 6.41%
- Population Hoechst High Intensity Objects (%) [1]: 0%
- Population Membrane Permeable-Phenotype (%) [1]: 0.46% and 0%
- Population Mitochondria Different-Phenotype (%) [1]: 39.63% and 22.22%
- Population Mitotic Cells (%) [1]: 92.48% and 90.62%
- Population Normal (%) [1]: 100%
- Population Pyknosed Nuclei (%) [1]: 37.46% and 82.05%
- Total Cell Count [1]: 355 and 156
- Population Apoptotic (%) [2]: 20.33% and 8.33%
- Population Fragmented Nuclei (%) [2]: 2.02% and 1.83%
- Population Healthy Nuclei (%) [2]: 56.57% and 25%
- Population Hoechst High Intensity Objects (%) [2]: 0% and 0.61%
- Population Membrane Permeable-Phenotype (%) [2]: 1.19% and 2.44%
- Population Mitochondria Different-Phenotype (%) [2]: 35.71% and 26.83%
- Population Mitotic Cells (%) [2]: 79.67% and 91.67%
- Population Normal (%) [2]: 100% and 99.39%
- Population Pyknosed Nuclei (%) [2]: 41.41% and 73.17%
- Total Cell Count [2]: 297 and 165
- Population Apoptotic (%) [3]: 18.58% and 9.43%
- Population Fragmented Nuclei (%) [3]: 0.93% and 4.73%
- Population Hoechst High Intensity Objects (%) [3]: 0%
- Population Membrane Permeable-Phenotype (%) [3]: 1.19% and 0%
- Population Mitochondria Different-Phenotype (%) [3]: 17.58% and 22.86%
- Population Mitotic Cells (%) [3]: 81.42% and 90.57%
- Population Normal (%) [3]: 100%
- Population Tubulin-Different-Phenotype (%) [3]: 11.16% and 5.71%
- Population Apoptotic (%) [4]: 25.26% and 16.38%
- Population Fragmented Nuclei (%) [4]: 2.17% and 2.23%
- Population Healthy Nuclei (%) [4]: 72.01% and 32.96%
- Population Hoechst High Intensity Objects (%) [4]: 0%
- Population Membrane Permeable-Phenotype (%) [4]: 0.75% and 0%
- Population Mitochondria Different-Phenotype (%) [4]: 30.19% and 10.17%
- Population Mitotic Cells (%) [4]: 74.74% and 83.62%
- Population Normal (%) [4]: 100%
- Population Pyknosed Nuclei (%) [4]: 25.82% and 64.8%
- Population Tubulin-Different-Phenotype (%) [4]: 9.81% and 5.08%
- Total Cell Count [4]: 368 and 179
- Population Fragmented Nuclei (%) [5]: 3.48% and 1.96%
- Population Healthy Nuclei (%) [5]: 87.01% and 64.71%
- Population Hoechst High Intensity Objects (%) [5]: 0% and 0.97%
- Population Membrane Permeable-Phenotype (%) [5]: 5.92% and 3.03%
- Population Mitochondria Different-Phenotype (%) [5]: 15.1% and 25%
- Population Mitotic Cells (%) [5]: 97.71% and 83.82%
- Population Normal (%) [5]: 100% and 99.03%
- Population Apoptotic (%) [6]: 16.05% and 15.07%
- Population Fragmented Nuclei (%) [6]: 3.95% and 2.66%
- Population Healthy Nuclei (%) [6]: 86.64% and 69.58%
- Population Hoechst High Intensity Objects (%) [6]: 0.12% and 0.75%
- Population Membrane Permeable-Phenotype (%) [6]: 3.08% and 0%
- Population Mitochondria Different-Phenotype (%) [6]: 26.54% and 19.13%
- Population Mitotic Cells (%) [6]: 83.95% and 84.93%
- Population Normal (%) [6]: 99.88% and 99.25%
- Population Pyknosed Nuclei (%) [6]: 9.41% and 27.76%
